Test results taken from ChEMBL document CHEMBL3045523, “The limonoids and their antitobacco mosaic virus (TMV) activities from Munronia unifoliolata Oliv” (J Agric Food Chem, 2012).
Converted amounts (≈) assume the structure as drawn.

Legend:
[1] = system: Tobacco mosaic virus; experiment: Inhibition of Tobacco mosaic virus (TMV) infection in Nicotiana tabacum cv. K326 at 30 ug/ml by DAS-ELISA method; format: functional
How it was run: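 Leaf-disk test in N. tabacum cv. K326. Leaves were inoculated with TMV (30 μg/mL), and 1 cm disks were cut after 72 h. Disks were floated on compound, DMSO (negative) or mock solutions at 28 °C for 48 h. Virus in disks was measured by DAS-ELISA at OD405 against a TMV standard curve (0.23–3.75 μg/mL). Inhibition = (1 − treated/negative-control TMV) × 100%.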

[2] = system: Tobacco mosaic virus; experiment: Inhibition of Tobacco mosaic virus (TMV) infection in Nicotiana glutinosa assessed as infection inhibition rate at 5 ug/ml after 3 to 4 days by half-leaf method; format: functional
How it was run: (§1)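 Half-leaf protective assay on Nicotiana glutinosa local-lesion host at the 4–5 leaf stage. TMV U1, purified and diluted to 30 μg/mL in 0.01 M PBS, was mixed with compound solution (DMSO stock diluted in water) for 30 min. The mix was rubbed onto the left leaf half, with virus plus DMSO on the right half. Local lesions were counted 3–4 days later; three repetitions.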

[3] = system: Tobacco mosaic virus; experiment: Inhibition of Tobacco mosaic virus (TMV) infection in Nicotiana glutinosa assessed as infection inhibition rate at 20 ug/ml after 3 to 4 days by half-leaf method; format: functional; how it was run: as §1
[4] = system: Tobacco mosaic virus; experiment: Inhibition of Tobacco mosaic virus (TMV) infection in Nicotiana glutinosa assessed as infection inhibition rate at 25 ug/ml after 3 to 4 days by half-leaf method; format: functional; how it was run: as §1
[5] = system: Tobacco mosaic virus; experiment: Inhibition of Tobacco mosaic virus (TMV) infection in Nicotiana glutinosa assessed as infection inhibition rate at 30 ug/ml after 3 to 4 days by half-leaf method; format: functional; how it was run: as §1
[6] = system: Tobacco mosaic virus; experiment: Inhibition of Tobacco mosaic virus (TMV) infection in Nicotiana glutinosa assessed as infection inhibition rate at 15 ug/ml after 3 to 4 days by half-leaf method; format: functional; how it was run: as §1
[7] = system: Tobacco mosaic virus; experiment: Inhibition of Tobacco mosaic virus (TMV) infection in Nicotiana glutinosa after 3 to 4 days by half-leaf method; format: functional, organism-based; how it was run: as §1
[8] = system: Tobacco mosaic virus; experiment: Inhibition of Tobacco mosaic virus (TMV) infection in Nicotiana glutinosa assessed as infection inhibition rate at 10 ug/ml after 3 to 4 days by half-leaf method; format: functional; how it was run: as §1
[9] = system: Tobacco mosaic virus; experiment: Inhibition of Tobacco mosaic virus (TMV) infection in Nicotiana glutinosa at 200 ug/ml after 3 to 4 days by half-leaf method; format: functional
How it was run: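 Curative half-leaf test on N. glutinosa. Leaves were mechanically inoculated with purified TMV U1 (30 μg/mL). After 2 h, compound (DMSO stock in water) was applied to the left half and DMSO to the right half. Lesions were counted after 3–4 days. Values are mean ± SD, n = 3.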

Compound | inhibition at 30 µg/mL [1] [%] | inhibition at 5 µg/mL [2] [%] | inhibition at 20 µg/mL [3] [%] | inhibition at 25 µg/mL [4] [%] | inhibition at 30 µg/mL [5] [%] | inhibition at 15 µg/mL [6] [%] | IC50 [7] [µg/mL] | inhibition at 10 µg/mL [8] [%] | inhibition at 200 µg/mL [9] [%]
CCC(C)C(O)C(=O)O[C@H]1C[C@H]2[C@](C)(C3=CC[C@@H](c4ccoc4)[C@@]31C)[C@H](OC(C)=O)C[C@H]1C(C)(C)OC(=O)C[C@H](OC(C)=O)[C@@]12C (stereo partly specified) [MUNRONOID K] | 67.2 | 6.5 | 38.7 | 45.7 | 51.9 | 28.6 | 28.3 (≈ 44 µM) | 18.7 | 55.6
CC(=O)O[C@H]1C[C@@H](OC(C)=O)[C@@]2(C)CO[C@H]3[C@@H](O)[C@@]4(C)C5=CC[C@@H](c6ccoc6)[C@]5(C)CC[C@@H]4[C@]1(C)[C@@H]32 [DIACETYLVILASININ] | – | – | – | – | 14.6 | – | – | – | 17.2
C=C1[C@@H]([C@@]2(C)C=CC(=O)O[C@](C)(COC(C)=O)[C@@H]2CC(=O)OC)[C@@H](OC=O)[C@H](OC(=O)[C@H](O)[C@H](C)CC)[C@@]2(C)[C@@H](c3ccoc3)C[C@H]3O[C@]132 [MOMBASOL] | 39.3 | – | – | – | 25.9 | – | – | – | 27.7
C=C1[C@@H]([C@@]2(C)C=CC(=O)OC(C)(C)[C@@H]2CC(=O)OC)[C@@H](OC(C)=O)[C@H](OC(C)=O)[C@@]2(C)[C@@H](c3ccoc3)C[C@H]3O[C@]132 [NYMANIA] | 55.4 | 8.3 | 40.2 | 49.8 | 58 | 29.8 | 22.3 (≈ 39.1 µM) | 19.6 | 39.2
C/C=C(\C)C(=O)O[C@H]1C[C@@H](OC(C)=O)[C@@]2(C)CO[C@H]3[C@@H](O)[C@@]4(C)C5=C[C@@H](O)[C@@H](c6ccoc6)[C@]5(C)[C@@H](OC)C[C@@H]4[C@]1(C)[C@@H]32 [MUNRONOID N] | 30.2 | 8.3 | 37.9 | 44.6 | 52 | 26.4 | 27.9 (≈ 46.6 µM) | 16.5 | 24.5
CNCC(=O)N[C@@H](CO)C(=O)N[C@H]1[C@H](O)[C@@H](O)[C@H](n2ccc(N)nc2=O)O[C@@H]1C(N)=O [NINGNANMYCIN] | 56.5 | – | 32.1 | 38.3 | 42.6 | 30.3 | 52.1 (≈ 117 µM) | 25 | 42.1
CC(=O)O[C@H]1C[C@H]2[C@](C)(C3=CC[C@@H](c4ccoc4)[C@@]31C)[C@H](OC(=O)C=C(C)C)C[C@H]1C(C)(C)OC(=O)C[C@H](OC(C)=O)[C@@]12C [MUNRONOID M] | 45.7 | – | 33.5 | 42.9 | 45.4 | 22.6 | 37 (≈ 60.6 µM) | 11.5 | 29.3
CC(=O)O[C@H]1C[C@H]2[C@](C)(C3=CC[C@@H](c4ccoc4)[C@@]31C)[C@H](OC(C)=O)C[C@H]1C(C)(C)OC(=O)C[C@H](OC(C)=O)[C@@]12C [MUNRONOID L] | 54.4 | 4.4 | 35.8 | 43.9 | 47.7 | 25.7 | 34.6 (≈ 60.6 µM) | 15.3 | 34.6
C=C1[C@@H]([C@@]2(C)C=CC(=O)OC(C)(C)[C@@H]2CC(=O)OC)[C@@H](OC(C)=O)[C@H](OC(C)=O)[C@@]2(C)[C@H](C3=CC(=O)OC3)C[C@H]3O[C@]132 [MUNRONOID O] | 64.2 | 11.2 | 42.8 | 51.4 | 64.2 | 33.4 | 22.2 (≈ 37.8 µM) | 24.6 | 50.2
